The values that follow come from ChEMBL document CHEMBL1129403, “Analogs of 3-hydroxy-1H-1-benzazepine-2,5-dione: structure-activity relationship at N-methyl-D-aspartate receptor glycine sites” (J Med Chem, 1996).

“And” between values parts separate entries of the source, which are not always exact repeats. Equal entries are not always repeated. Some results are limits rather than exact numbers.

The target in test [1] is Glutamate NMDA receptor. Put plainly: Compound was tested for inhibition of [3H]MK-801 binding to N-methyl-d-aspartate receptors(NMDA) of rat brain cortical membranes. It counts as cell membranes, Membrane. The method in brief:
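[³H]MK801 displacement in rat brain cortical membranes, run by a previously described method. Compounds with IC50 < 300 µM were counted as potential NMDA antagonists.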

Test [2] addresses T1, Glutamate NMDA receptor (Rattus norvegicus) (UniProt P35439+Q00959+Q00960+Q00961+Q62645+Q8VHN2+Q9R1M7). Put plainly: Inhibition of NMDA(glycine) receptors was measured in oocytes expressing cloned rat brain receptor subunits (NR1a/2C). Number of cells examined are 4. It counts as functional, cell-based. Conditions: Oocyte.
Test [3] addresses Glutamate NMDA receptor. As to the kind of experiment: Inhibition of [3H]5,7-dichlorokynurenic acid(DCKA) binding to N-methyl-d-aspartate receptors(NMDA) of rat brain cortical membranes. Format: cell membranes, Membrane. The method in brief: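 [³H]DCKA (15-20 nM) incubated with well-washed rat cortical membranes and nine concentrations (up to 100 µM) in 50 mM HEPES-KOH, pH 7.5, for 30 min on ice. Reaction stopped by filtration and filter-bound radioactivity counted by liquid scintillation. IC50 taken from a sigmoidal fit.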

For the next test, the system named is Mus musculus. Put plainly: In vivo potency in mouse maximum electroshock-inducedseizure after i.v. administration. It counts as functional. As to conditions: iv.
The target of test [4] is T2, Glutamate receptor ionotropic, AMPA (Rattus norvegicus) (UniProt P19491+P19492+P19493+P19490). Put plainly: Inhibition of AMPA(glutamate) preferring non-NMDA receptors was measured in oocytes expressing rat brain poly(A)+ RNA. Number of cells examined are 4. It counts as functional, cell-based. Conditions: Oocyte. The method in brief: (§1)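 Oocytes injected with rat cerebral cortex poly(A)+ RNA, two-electrode voltage clamp. Currents elicited by 10 µM AMPA. Kb derived from partial concentration-inhibition curves by generalized Cheng-Prusoff, using AMPA EC50 5.89 µM and slope 1.96.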

Test [5] is described as follows: Ratio of binding affinities of NMDA / AMPA. The method in brief:
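Steady-state selectivity index: Kb AMPA divided by Kb NMDA, with both Kb values taken from oocyte recordings.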

The target in test [6] is T2, Glutamate receptor ionotropic, AMPA (Rattus norvegicus). Put plainly: Inhibition of AMPA(glutamate) preferring non-NMDA receptors was measured in oocytes expressing rat brain poly(A)+ RNA. Number of cells examined are 3. As to conditions: Oocyte. Format: functional, cell-based. The method in brief:
as §1

Test [7] has the same target. Put plainly: Inhibition of AMPA(glutamate) preferring non-NMDA receptors was measured in cultured rat cortical neurons. Number of cells examined are 2.
For test [8], the target named is AMPA receptor (Rattus norvegicus). As to the kind of experiment: Inhibition of AMPA(glutamate) preferring non-NMDA receptors was measured in oocytes expressing rat brain poly(A)+ RNA. Number of cells examined are 6. As to conditions: Oocyte.
For test [9], the target named is T1, Glutamate NMDA receptor (Rattus norvegicus). As to the kind of experiment: Inhibition of NMDA(glycine) receptors was measured in oocytes expressing cloned rat brain receptor subunits (NR1a/2C). Number of cells examined are 2. Format: functional, cell-based. As to conditions: Oocyte.
For test [10], the target named is T2, Glutamate receptor ionotropic, AMPA (Rattus norvegicus). As to the kind of experiment: Inhibition of AMPA(glutamate) preferring non-NMDA receptors was measured in cultured rat cortical neurons. Number of cells examined are 3.
Test [11] deals with T1, Glutamate NMDA receptor (Rattus norvegicus). Put plainly: Inhibition of NMDA(glycine) receptors was measured in oocytes expressing cloned rat brain receptor subunits (NR1a/2C). Number of cells examined are 3. It counts as functional, cell-based. As to conditions: Oocyte.
The target in test [12] is T2, Glutamate receptor ionotropic, AMPA (Rattus norvegicus). Put plainly: Inhibition of AMPA(glutamate) preferring non-NMDA receptors was measured in oocytes expressing rat brain poly(A)+ RNA. Number of cells examined are 5. It counts as functional, cell-based. As to conditions: Oocyte. The method in brief: as §1
For test [13] the target is unchanged. As to the kind of experiment: Inhibition of AMPA(glutamate) preferring non-NMDA receptors was measured in cultured rat cortical neurons. Number of cells examined are 8.
Test [14] deals with T1, Glutamate NMDA receptor (Rattus norvegicus). Put plainly: Inhibition of NMDA(glycine) receptors was measured in oocytes expressing cloned rat brain receptor subunits (NR1a/2C). Number of cells examined are 7. Format: functional, cell-based. Conditions: Oocyte.

As for `Cc1ccc(C)c2c(O)cc(=O)c(=O)[nH]c12`, on Glutamate NMDA receptor [1], the IC50 was greater than 300000 nM.

Take `Cc1cc2[nH]c(=O)c(O)cc(=O)c2cc1C`: the Kb amounted to 86 nM in test [2] and 3800 nM in test [4]. On Glutamate NMDA receptor [3], this compound returned an IC50 of 240 nM. For the same compound, in the test on Mus musculus, the ED50 was 6.3 mg/kg. The Ratio in [5] stood at 44.

Turning to `CCc1ccc2c(O)cc(=O)c(=O)[nH]c2c1`, on Glutamate NMDA receptor [3], the IC50 is 5100 nM.

With `O=c1cc(O)c2ccccc2[nH]c1=O`, the Kb came out at 1300 nM in [2], 42000 nM in [6] and 65000 nM in [7]. Also, the IC50 on Glutamate NMDA receptor [3] amounted to 830 nM. In addition, in test [5], the Ratio is 32.

As for `Cc1cc(C)c2c(O)cc(=O)c(=O)[nH]c2c1`, at Glutamate NMDA receptor [3], the IC50 is 300 nM. Moreover, the ED50 in the test on Mus musculus stood at 3.9 mg/kg.

For `O=c1cc(O)c2ccc(Br)cc2[nH]c1=O`, the Kb amounted to 26 nM in [2] and 2700 nM in test [8]. For the same compound, the IC50 at Glutamate NMDA receptor [3] was 79 nM. Besides, the Ratio in test [5] is 100.

The compound `Cc1cc(C)c2[nH]c(=O)c(O)cc(=O)c2c1` displayed an IC50 on Glutamate NMDA receptor [1] greater than 300000 nM.

On Glutamate NMDA receptor [3], `O=c1cc(O)c(=O)c2ccccc2[nH]1` came in with an IC50 greater than 100000 nM. Further, in test [9], the Kb is greater than 55000 nM.

In the case of `CC(=O)Nc1ccc2[nH]c(=O)c(O)cc(=O)c2c1`, the IC50 on Glutamate NMDA receptor [3] was greater than 100000 nM.

In turn, `O=c1cc(O)c2cc([N+](=O)[O-])ccc2[nH]c1=O` registered an IC50 at Glutamate NMDA receptor [3] of 12000 nM. That is a double-digit micromolar value.

Consider `Cc1c[nH]c(=O)c(O)cc1=O`, for which the IC50 at Glutamate NMDA receptor [1] was greater than 300000 nM.

Regarding `Cc1ccc2c(O)cc(=O)c(=O)[nH]c2c1`, the IC50 at Glutamate NMDA receptor [3] is 130 nM. Besides, the Kb in [10] was 6400 nM; in [4] it was 9900 nM; in test [11], 250 nM and 470 nM. Besides, the Ratio in test [5] was 40.

`O=c1ccc(=O)c2ccccc2[nH]1` registered an IC50 on Glutamate NMDA receptor [1] greater than 300000 nM.

Turning to `O=c1cc(O)c2ccc(Cl)cc2[nH]c1=O`, the Kb in test [12] was determined as 2000 nM; in test [13] it was 10000 nM; in [14], 26 nM. At Glutamate NMDA receptor [3], this compound had an IC50 of 13 nM. Besides, the ED50 with Mus musculus came to 13 mg/kg. Moreover, the Ratio in test [5] came to 77.

Regarding `Cc1cccc2[nH]c(=O)c(O)cc(=O)c12`, the IC50 on Glutamate NMDA receptor [3] came out at 13000 nM.

With `O=c1cc(O)c2ccc(F)cc2[nH]c1=O`, at Glutamate NMDA receptor [3], the IC50 is 490 nM. Also, the Kb in test [4] came out at 5300 nM; in test [11], 210 nM. In test [5], the Ratio was determined as 25.

In turn, `Cc1cccc2c(O)cc(=O)c(=O)[nH]c12` came in with an IC50 on Glutamate NMDA receptor [1] greater than 300000 nM.

Take `O=c1cc(O)c2cc(Br)ccc2[nH]c1=O`: the IC50 on Glutamate NMDA receptor [1] is greater than 300000 nM.

As to `Cc1ccc2[nH]c(=O)c(O)cc(=O)c2c1C`, on Glutamate NMDA receptor [1], the IC50 was greater than 300000 nM.

`[N-]=[N+]=Nc1ccc2[nH]c(=O)c(=O)cc(O)c2c1` returned an IC50 on Glutamate NMDA receptor [1] greater than 300000 nM.

The compound `O=Nc1c(O)c2ccccc2[nH]c(=O)c1=O` yielded an IC50 on Glutamate NMDA receptor [1] greater than 300000 nM.

Regarding `Cc1cc2[nH]c(=O)c(O)cc(=O)c2c(C)c1[N+](=O)[O-]`, on Glutamate NMDA receptor [3], the IC50 stood at 2200 nM. In other words, the single-digit micromolar range.

The compound `O=C(Nc1ccc2[nH]c(=O)c(=O)cc(O)c2c1)C(F)(F)F` showed a concentration for half-maximal inhibition (IC50) on Glutamate NMDA receptor [1] greater than 300000 nM.
